Data from ChEMBL document CHEMBL1121898, “Potential antiestrogens. Synthesis and evaluation of mammary tumor inhibiting activity of 1,2-dialkyl-1,2-bis(3'-hydroxyphenyl)ethanes” (1981).
Blank lines part the entries; values can stand above or below the molecule they belong to. Activity calls are given as the source filed them.

Experiments:
[1] = target: T1, Estrogen receptor (Mus musculus) (UniProt O08537+P19785); assay: Estrogenic activity in uterotrophic test in mice at 90 ug; assay type: functional
T1 sequence (O08537 whole entry, looked up): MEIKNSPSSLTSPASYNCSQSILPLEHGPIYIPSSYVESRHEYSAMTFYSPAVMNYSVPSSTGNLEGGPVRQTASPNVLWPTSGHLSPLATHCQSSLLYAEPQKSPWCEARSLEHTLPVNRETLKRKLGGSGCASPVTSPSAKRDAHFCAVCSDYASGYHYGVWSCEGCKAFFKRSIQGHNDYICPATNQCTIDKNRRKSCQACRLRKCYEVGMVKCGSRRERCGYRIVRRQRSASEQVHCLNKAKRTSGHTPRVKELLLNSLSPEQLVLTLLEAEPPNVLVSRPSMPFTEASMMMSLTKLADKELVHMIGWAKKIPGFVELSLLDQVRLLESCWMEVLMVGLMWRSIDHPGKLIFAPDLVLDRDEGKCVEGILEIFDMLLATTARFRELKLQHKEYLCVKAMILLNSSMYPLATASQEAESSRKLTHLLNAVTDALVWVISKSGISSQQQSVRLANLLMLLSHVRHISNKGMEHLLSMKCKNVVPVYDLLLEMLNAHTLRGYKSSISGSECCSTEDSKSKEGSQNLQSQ
T1 sequence (P19785 whole entry, looked up): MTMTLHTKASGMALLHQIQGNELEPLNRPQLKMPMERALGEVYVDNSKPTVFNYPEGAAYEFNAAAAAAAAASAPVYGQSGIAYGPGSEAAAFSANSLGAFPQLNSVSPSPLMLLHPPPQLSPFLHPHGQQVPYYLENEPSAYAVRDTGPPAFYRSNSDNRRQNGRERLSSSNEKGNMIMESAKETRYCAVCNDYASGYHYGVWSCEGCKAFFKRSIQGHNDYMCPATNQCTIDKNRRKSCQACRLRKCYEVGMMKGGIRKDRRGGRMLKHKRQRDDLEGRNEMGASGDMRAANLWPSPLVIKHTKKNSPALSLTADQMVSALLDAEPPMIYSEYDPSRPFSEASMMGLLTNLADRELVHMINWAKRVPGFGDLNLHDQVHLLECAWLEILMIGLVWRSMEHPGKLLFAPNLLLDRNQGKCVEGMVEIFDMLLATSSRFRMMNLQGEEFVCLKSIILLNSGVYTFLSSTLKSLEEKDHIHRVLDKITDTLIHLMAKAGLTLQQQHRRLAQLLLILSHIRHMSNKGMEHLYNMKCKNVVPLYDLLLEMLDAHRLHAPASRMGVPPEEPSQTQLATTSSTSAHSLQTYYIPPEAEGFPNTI
Outline: (§1)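 Immature (20-day-old) female NMRI mice, 14.5 ± 1.2 g, randomized into groups of 10. Given the test compound sc daily for 3 days in 0.1 mL olive oil. Uteri removed 24 h after the last injection; uterine weight taken as the read-out, means ± SD. Dose in μg.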

Rattus norvegicus [2] = species: Rattus norvegicus; assay: Final number of DMBA-induced hormone-dependent mammary carcinoma tumors in rats at 4.5 mg; assay type: functional
Outline: (§2)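 Sprague-Dawley rats carrying DMBA-induced, hormone-dependent mammary adenocarcinoma, at least one tumor >140 mm², were placed in groups of ten. Compounds were given sc, with doses in mg/kg: a single daily dose Monday to Thursday and a double dose on Friday. Ovariectomy served as a comparator group. New tumors arising during the test were counted.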

Rattus norvegicus [3] = species: Rattus norvegicus; assay: Partial remission of DMBA-induced hormone-dependent mammary carcinoma tumors in ovariectomised rats; assay type: functional
Outline: (§3)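 DMBA-induced, hormone-dependent mammary adenocarcinoma in SD rats, with ovariectomy as the treatment. Rats bearing at least one tumor >140 mm² were placed in groups of ten. Tumors were counted at the start and as new tumors. Responses were scored as complete remission, partial remission (≥50% size reduction), no change or progression, with % change in tumor area and body weight.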

Rattus norvegicus [4] = species: Rattus norvegicus; assay: Partial remission of DMBA-induced hormone-dependent mammary carcinoma tumors in rats at 2.25 mg; assay type: functional
Outline: (§4)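 DMBA-induced, hormone-dependent mammary adenocarcinoma in SD rats. Rats bearing at least one tumor >140 mm² were placed in groups of ten. Compound was given sc as a single dose (mg/kg) daily Monday–Thursday and a double dose on Friday. Tumors were counted at the start and as new tumors; responses were scored as complete remission (not palpable), partial remission (≥50% reduction), no change or progression. Tumor area and body weight were recorded as % change.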

Rattus norvegicus [5] = species: Rattus norvegicus; assay: Final number of DMBA-induced hormone-dependent mammary carcinoma tumors in rats at 9 mg; assay type: functional; outline: as §2
[6] = target: T1, Estrogen receptor (Mus musculus); assay: Inhibitory activity in mouse uterine weight test at 5 ug; assay type: functional
Outline: (§5)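 Antiuterotrophic (Dorfman) assay in immature 20-day-old female NMRI mice, groups of 10. Uterine growth was stimulated with estrone (0.1 μg) and the test compound was given alongside it, sc daily for 3 days in 0.1 mL olive oil. Uteri were taken 24 h after the last dose. Uterine weight is reported as means ± SD and inhibition as % of the estrone-stimulated response.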

[7] = target: T1, Estrogen receptor (Mus musculus); assay: Inhibitory activity in mouse uterine weight test at 500 ug; assay type: functional
Outline: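 Immature female NMRI mice, 20 days old (14.5 ± 1.2 g), in random groups of 10. They received sc injections daily for 3 days of 0.1 mL olive oil containing test compound, with estrone 0.1 μg given to stimulate uterine growth. Uteri were removed 24 h after the last injection and weighed (mean ± SD). Result is percent inhibition of the estrone-stimulated uterine weight gain.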

Mus musculus [8] = species: Mus musculus; assay: Vaginal cornification test in mice at 0.1 ug; predominant cellular component leucocytes (diestrus); assay type: functional, organism-based
Rattus norvegicus [9] = species: Rattus norvegicus; assay: Complete remission of DMBA-induced hormone-dependent mammary carcinoma tumors in rats at 9 mg; assay type: functional
Outline: (§6)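 Female SD rats bearing DMBA-induced, hormone-dependent mammary adenocarcinoma, with at least one tumor >140 mm², were grouped in tens. Dosing was sc per kg body weight: a single dose daily Monday–Thursday and a double dose Friday. Ovariectomy served as the comparison arm. Complete remission was defined as a tumor no longer palpable. Body weight and tumor area changes were also recorded.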

Rattus norvegicus [10] = species: Rattus norvegicus; assay: Percent change in DMBA-induced hormone-dependent mammary carcinoma tumor area in ovariectomised rats after 28 days; assay type: functional; outline: as §3
Rattus norvegicus [11] = species: Rattus norvegicus; assay: Progression of DMBA-induced hormone-dependent mammary carcinoma tumors in rats at 9 mg; assay type: functional
Rattus norvegicus [12] = species: Rattus norvegicus; assay: Percent change in body weight DMBA-induced hormone-dependent mammary carcinoma tumors in rats at 4.5 mg for 7 days; assay type: functional
Rattus norvegicus [13] = species: Rattus norvegicus; assay: Complete remission of DMBA-induced hormone-dependent mammary carcinoma tumors in rats at 2.25 mg; assay type: functional; outline: as §6
[14] = target: T1, Estrogen receptor (Mus musculus); assay: Estrogenic activity in uterotrophic test in mice at 1500 ug; assay type: functional
Outline: (§7)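 Uterine growth stimulation in immature female NMRI mice, 20 days old (14.5 ± 1.2 g), 10 per group. Test compound in 0.1 mL olive oil was given sc daily for 3 days. Uteri were excised 24 h after the final injection and weighed. Effect is reported as mean ± SD.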

Rattus norvegicus [15] = species: Rattus norvegicus; assay: Percent unchanged tumor size of DMBA-induced hormone-dependent mammary carcinoma tumors in ovarectiemised rats; assay type: functional; outline: as §3
Rattus norvegicus [16] = species: Rattus norvegicus; assay: Initial tumor number of DMBA-induced hormone-dependent mammary carcinoma in rats at 4.5 mg; assay type: functional; outline: as §4
Rattus norvegicus [17] = species: Rattus norvegicus; assay: Partial remission of DMBA-induced hormone-dependent mammary carcinoma tumors in rats at 4.5 mg; assay type: functional; outline: as §4
[18] = target: T1, Estrogen receptor (Mus musculus); assay: Antiestrogenic activity in uterotrophic test in mice at 50 ug; assay type: functional
Outline: (§8)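 Immature female NMRI mice, 20 days old (14.5 ± 1.2 g), randomly grouped 10 per group. Each received a daily sc injection for 3 days of 0.1 mL olive oil solution containing test compound, together with estrone to stimulate uterine growth. Uteri were removed 24 h after the last injection and weighed. Results are reported as % inhibition of the estrone-stimulated uterine weight gain, mean ± SD.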

Rattus norvegicus [19] = species: Rattus norvegicus; assay: Complete remission of DMBA-induced hormone-dependent mammary carcinoma tumors in rats at 4.5 mg; assay type: functional; outline: as §6
Rattus norvegicus [20] = species: Rattus norvegicus; assay: Partial remission of DMBA-induced hormone-dependent mammary carcinoma tumors in rats at 1 mg; assay type: functional; outline: as §4
[21] = target: T1, Estrogen receptor (Mus musculus); assay: Estrogenic activity in uterotrophic test in mice at 0.8 ug (experiment 1); assay type: functional; outline: as §7
Rattus norvegicus [22] = species: Rattus norvegicus; assay: Partial remission of DMBA-induced hormone-dependent mammary carcinoma tumors in rats at 2 mg; assay type: functional; outline: as §4
[23] = target: T1, Estrogen receptor (Mus musculus); assay: Inhibitory activity in mouse uterine weight test at 25 ug (experiment 2); assay type: functional; outline: as §5
[24] = target: T1, Estrogen receptor (Mus musculus); assay: Estrogenic activity in uterotrophic test in mice at 800 ug (experiment 2); assay type: functional; outline: as §1
Rattus norvegicus [25] = species: Rattus norvegicus; assay: Percent change in body weight DMBA-induced hormone-dependent mammary carcinoma tumors in rats at 4 mg for 7 days; assay type: functional
Mus musculus [26] = species: Mus musculus; assay: Vaginal cornification test in mice at 2.5 ug; predominant cellular component leucocytes (diestrus); assay type: functional, organism-based
Rattus norvegicus [27] = species: Rattus norvegicus; assay: Final number of DMBA-induced hormone-dependent mammary carcinoma tumors in rats at 1 mg; assay type: functional; outline: as §2
Rattus norvegicus [28] = species: Rattus norvegicus; assay: Progression of DMBA-induced hormone-dependent mammary carcinoma tumors in rats at 1 mg; assay type: functional
[29] = target: T1, Estrogen receptor (Mus musculus); assay: Inhibitory activity in mouse uterine weight test at 50 ug (experiment 2); assay type: functional; outline: as §5
Rattus norvegicus [30] = species: Rattus norvegicus; assay: Final number of DMBA-induced hormone-dependent mammary carcinoma tumors in rats at 4 mg; assay type: functional; outline: as §2
Rattus norvegicus [31] = species: Rattus norvegicus; assay: Percent change in DMBA-induced hormone-dependent mammary carcinoma tumor area at 4 mg after 28 days; assay type: functional; outline: as §4
Rattus norvegicus [32] = species: Rattus norvegicus; assay: Partial remission of DMBA-induced hormone-dependent mammary carcinoma tumors in rats at 4 mg; assay type: functional; outline: as §4
[33] = target: T1, Estrogen receptor (Mus musculus); assay: Estrogenic activity in uterotrophic test in mice at 80 ug (experiment 2); assay type: functional; outline: as §1
[34] = target: T1, Estrogen receptor (Mus musculus); assay: Antiestrogenic activity in uterotrophic test in mice at 5 ug (experiment 1); assay type: functional; outline: as §8
Rattus norvegicus [35] = species: Rattus norvegicus; assay: Complete remission of DMBA-induced hormone-dependent mammary carcinoma tumors in rats at 4 mg; assay type: functional; outline: as §6
Rattus norvegicus [36] = species: Rattus norvegicus; assay: Final number of DMBA-induced hormone-dependent mammary carcinoma tumors in rats at 2 mg; assay type: functional; outline: as §2
Rattus norvegicus [37] = species: Rattus norvegicus; assay: Percent change in body weight DMBA-induced hormone-dependent mammary carcinoma tumors in rats at 18 mg for 7 days; assay type: functional; details: in the assay text read “at 1 mg” for “at 18 mg”; outline: as §4

Effect [1]: 17.6
inhibition [6]: 26%
inhibition [7]: 50%
Effect [14]: 28
Effect [18]: 25.9
Structure (SMILES): CCCC(c1cccc(O)c1)C(CCC)c1cccc(O)c1 (configuration not stated)
No. of tumors (Rattus norvegicus [2]): 6
Tumors (Rattus norvegicus [3]): 10%
Tumors (Rattus norvegicus [4]): 8%
No. of tumors (Rattus norvegicus [5]): 1
Activity (Mus musculus [8]): inactive
Tumors (Rattus norvegicus [9]): 52%
Change (Rattus norvegicus [10]): -99%
Tumors (Rattus norvegicus [11]): 17%
Change (Rattus norvegicus [12]): -1.1%
Tumors (Rattus norvegicus [13]): 25%
Tumors (Rattus norvegicus [15]): 0%
No. of tumors (Rattus norvegicus [16]): 16
Tumors (Rattus norvegicus [17]): 14%
Tumors (Rattus norvegicus [19]): 23%

Effect [21]: 11.8
inhibition [23]: 48%
Effect [24]: 30.8
inhibition [29]: 47%
Effect [33]: 30.5
Effect [34]: 23.5
Structure (SMILES): CCC(c1cccc(O)c1)C(CC)c1cccc(O)c1 (stereo in doubt; 20)
Tumors (Rattus norvegicus [20]): 15%
Tumors (Rattus norvegicus [22]): 30%
Change (Rattus norvegicus [25]): -5.3%
Activity (Mus musculus [26]): inactive
No. of tumors (Rattus norvegicus [27]): 29
Tumors (Rattus norvegicus [28]): 29%
No. of tumors (Rattus norvegicus [30]): 11
Change (Rattus norvegicus [31]): -75%
Tumors (Rattus norvegicus [32]): 25%
Tumors (Rattus norvegicus [35]): 46%
No. of tumors (Rattus norvegicus [36]): 23
Change (Rattus norvegicus [37]): -1.6%
